# From ChEMBL document CHEMBL2406974, “Xanthone glycoside constituents of Swertia kouitchensis with α-glucosidase inhibitory activity” (J Nat Prod, 2013)
# Experiment: Inhibition of Saccharomyces cerevisiae alpha-glucosidase using p-nitrophenyl-alpha-D-glucopyranoside as substrate preincubated for 15 mins
# Outline: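 Yeast enzyme at 0.6 U/mL in 0.1 M potassium phosphate buffer, pH 6.8. It was preincubated at 37 °C with test compound in water containing 0.5% DMSO. The reaction was started with 5.0 mM PNPG solution in the same buffer and incubated at 37 °C. It was stopped with 0.2 M Na2CO3 in phosphate buffer. Released p-nitrophenol was read at 405 nm, with IC50 as the output.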
row,Compound,IC50
1,COc1cc(O[C@@H]2O[C@H](CO[C@@H]3OC[C@@H](O)[C@H](O)[C@H]3O)[C@@H](O)[C@H](O)[C@H]2O)c2c(=O)c3c(OC)c(O)ccc3oc2c1OC,1500 µM
2,COc1cc(O[C@@H]2O[C@H](CO[C@@H]3OC[C@@H](O)[C@H](O)[C@H]3O)[C@@H](O)[C@H](O)[C@H]2O)c2c(=O)c3c(OC)c(OC)ccc3oc2c1OC,383 µM
3,COc1cc(O[C@@H]2O[C@H](CO[C@@H]3OC[C@@H](O)[C@H](O)[C@H]3O)[C@@H](O)[C@H](O)[C@H]2O)c2c(=O)c3c(OC)c(OC)cc(OC)c3oc2c1,371 µM
4,COc1ccc(O)c2c(=O)c3c(O)cc(O[C@@H]4O[C@H](CO[C@@H]5OC[C@@H](O)[C@H](O)[C@H]5O)[C@@H](O)[C@H](O)[C@H]4O)c(OC)c3oc12,184 µM
5,COc1cc(O[C@@H]2O[C@H](CO[C@@H]3O[C@H](CO)[C@@H](O)[C@H](O)[C@H]3O)[C@@H](O)[C@H](O)[C@H]2O)c2c(=O)c3cccc(OC)c3oc2c1,956 µM
6,C[C@H]1O[C@H](O[C@H]2[C@H](O)[C@@H](O)[C@@H](O[C@H]3[C@H](O)[C@@H](O)C(O)O[C@@H]3CO)O[C@@H]2CO)[C@H](O)[C@@H](O)[C@@H]1N[C@H]1C=C(CO)[C@@H](O)[C@H](O)[C@H]1O (some centres undefined) [ACARBOSE],627 µM
7,O=c1c2cc(O)c(O)cc2oc2cc(O)c([C@@H]3O[C@H](CO)[C@@H](O)[C@H](O)[C@H]3O)c(O)c12 [MANGIFERIN],296 µM

# Other lines, results leading:
row,IC50,Compound
1,701 µM,COc1cc(O[C@@H]2O[C@H](CO)[C@@H](O)[C@H](O)[C@H]2O)c2c(=O)c3c(OC)c(O)ccc3oc2c1O
2,360 µM,COc1cc(O[C@@H]2O[C@H](CO[C@@H]3OC[C@@H](O)[C@H](O)[C@H]3O)[C@@H](O)[C@H](O)[C@H]2O)c2c(=O)c3c(OC)ccc(OC)c3oc2c1
3,693 µM,COc1cc(O[C@@H]2O[C@H](CO[C@@H]3O[C@H](CO)[C@@H](O)[C@H](O)[C@H]3O)[C@@H](O)[C@H](O)[C@H]2O)c2c(=O)c3c(O)ccc(OC)c3oc2c1
4,> 1720 µM,COc1cc(O)c2c(=O)c3c(O)c(O[C@@H]4O[C@H](CO)[C@@H](O)[C@H](O)[C@H]4O[C@@H]4O[C@@H](C)[C@H](O)[C@@H](O)[C@H]4O)ccc3oc2c1
5,714 µM,COc1cc(O)c2c(=O)c3c(O[C@@H]4O[C@H](CO)[C@@H](O)[C@H](O)[C@H]4O)c(O[C@@H]4O[C@@H](C)[C@H](O)[C@@H](O)[C@H]4O)ccc3oc2c1
6,451 µM,COc1cc(O[C@@H]2O[C@H](CO[C@@H]3OC[C@@H](O)[C@H](O)[C@H]3O)[C@@H](O)[C@H](O)[C@H]2O)c2c(=O)c3c(O)c(OC)ccc3oc2c1
7,126 µM,COc1cc(O)c2c(=O)c3c(O[C@@H]4O[C@H](CO)[C@@H](O)[C@H](O)[C@H]4O)ccc(O)c3oc2c1 [SWERTIANOLIN]
